Assay [1] has as its target Serotonin receptor 2a and 2c (5HT2A and 5HT2C) (Rattus norvegicus, UniProt P08909+P14842). The experiment in a line: Tested for affinity against serotonin 5-HT2 receptor using […] (frontal cortex) in rat brain. Format: tissue-based.
The target in the next assay is D(2) dopamine receptor (Rattus norvegicus, UniProt P61169). Nature of the assay: Tested for affinity against dopamine D2 receptor using […] in rat brain. Format: tissue-based.
Assay [2] concerns the target T1, Adrenergic receptor alpha-2 (Rattus norvegicus, UniProt P22086+P19328+P22909).
T1 sequence (P22086 whole entry): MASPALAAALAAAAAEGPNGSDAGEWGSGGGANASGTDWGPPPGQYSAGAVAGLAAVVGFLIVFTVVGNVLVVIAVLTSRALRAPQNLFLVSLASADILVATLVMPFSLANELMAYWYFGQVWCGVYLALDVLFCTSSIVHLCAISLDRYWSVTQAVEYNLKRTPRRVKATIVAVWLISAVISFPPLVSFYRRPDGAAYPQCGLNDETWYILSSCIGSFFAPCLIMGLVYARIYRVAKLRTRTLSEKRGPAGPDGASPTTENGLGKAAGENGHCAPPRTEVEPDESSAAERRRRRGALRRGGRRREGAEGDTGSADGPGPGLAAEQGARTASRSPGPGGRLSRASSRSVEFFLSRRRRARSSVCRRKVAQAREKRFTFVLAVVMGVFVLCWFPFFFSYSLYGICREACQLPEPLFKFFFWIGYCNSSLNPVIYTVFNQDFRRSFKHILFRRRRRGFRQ
T1 sequence (P19328 whole entry): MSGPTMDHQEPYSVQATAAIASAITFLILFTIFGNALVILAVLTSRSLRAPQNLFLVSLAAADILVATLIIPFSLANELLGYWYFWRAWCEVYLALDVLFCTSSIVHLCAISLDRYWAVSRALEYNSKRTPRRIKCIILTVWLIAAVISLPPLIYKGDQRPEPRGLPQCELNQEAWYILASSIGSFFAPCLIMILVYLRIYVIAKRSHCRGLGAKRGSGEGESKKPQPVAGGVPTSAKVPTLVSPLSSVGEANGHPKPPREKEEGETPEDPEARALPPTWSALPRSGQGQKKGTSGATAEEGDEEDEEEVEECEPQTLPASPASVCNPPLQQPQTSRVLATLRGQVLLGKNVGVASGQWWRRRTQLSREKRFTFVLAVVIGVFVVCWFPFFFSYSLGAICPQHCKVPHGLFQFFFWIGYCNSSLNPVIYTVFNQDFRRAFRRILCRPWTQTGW
T1 sequence (P22909 whole entry): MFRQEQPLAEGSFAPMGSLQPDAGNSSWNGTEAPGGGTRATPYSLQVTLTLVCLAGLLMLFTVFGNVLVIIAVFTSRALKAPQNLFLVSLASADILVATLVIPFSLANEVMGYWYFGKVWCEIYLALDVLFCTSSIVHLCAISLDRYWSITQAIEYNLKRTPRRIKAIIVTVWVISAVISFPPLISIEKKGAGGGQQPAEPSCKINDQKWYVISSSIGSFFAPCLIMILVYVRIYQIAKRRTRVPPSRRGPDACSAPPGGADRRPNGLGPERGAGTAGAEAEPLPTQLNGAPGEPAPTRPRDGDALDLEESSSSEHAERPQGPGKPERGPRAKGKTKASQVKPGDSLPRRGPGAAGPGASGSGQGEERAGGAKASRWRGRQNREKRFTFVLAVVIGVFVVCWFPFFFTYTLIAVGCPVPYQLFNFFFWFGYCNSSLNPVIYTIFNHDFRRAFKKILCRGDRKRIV
The experiment in a line: Tested for affinity against alpha-2-adrenergic using [3H]clonidine in rat brain. Format: tissue-based. The essentials: (§1)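 Radioligand binding in cortical membranes from male Sprague-Dawley rats (110-150 g). Ligands: [3H]serotonin for 5-HT1, [3H]QNB for muscarinic, [3H]WB4101 for α1, [3H]clonidine for α2, [3H]dihydroalprenolol for β-adrenergic.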

Assay [3] deals with Delta-type opioid receptor (Rattus norvegicus, UniProt P33533). The experiment in a line: Binding affinity towards delta-opioid receptor by displacement of [3H]DADL in rat brain homogenates. Format: tissue-based. In outline: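 Radioligand displacement. Kappa: [3H]EKC, guinea pig cortex, with fentanyl and DADL added to block mu/delta binding. Delta: [3H]DADL, rat brain homogenate.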

The test system of another assay is Rattus norvegicus. Nature of the assay: Tested for concentration required to reduce the food consumption by 20 % subcutaneously. Format: functional. As to conditions: Rattus norvegicus, sc; read-out: ED50. In outline:
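Obese Zucker rats, 3-4 months old, trained to eat only 8 am-4 pm. Groups of 4 (2 male, 2 female), with one saline control group daily. Compound in saline with 10% DMSO, given sc on 3 consecutive days, typical doses 5.0-0.08 mg/kg (0.02-20 in some cases). Intake measured over the first 4 h. ED20 from regression of the linear portion of the dose-response curve.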

The target of assay [4] is Muscarinic acetylcholine receptor. Nature of the assay: Tested for affinity against muscarinic acetylcholine using [3H]quinuclidinyl benzylate in rat brain. Format: tissue-based. The essentials: as §1
The target in the next assay is Adrenergic receptor beta (Rattus norvegicus, UniProt P18090+P10608+P26255). The experiment in a line: Tested for affinity against beta-adrenergic using [3H]dihydroalprenolol in rat brain. Format: tissue-based. In outline: as §1
Another assay addresses Dopamine receptor. Nature of the assay: Tested for affinity against dopamine autoreceptor using [3H]apomorphine in rat brain. Type of assay: tissue-based.
For assay [5], the target named is Mu-type opioid receptor (Cavia porcellus) (UniProt P97266). The settings on record: Ileum, 2 nM.
In assay [6] the target is Kappa-type opioid receptor (Cavia porcellus) (UniProt P41144). As to conditions: Ileum, 2 nM.
A short description of assay [7]: Tested for affinity against serotonin 5-HT1 receptor using [3H]5-HT in rat brain. Type of assay: tissue-based. In outline: as §1
Assay [8] deals with Kappa-type opioid receptor (Rattus norvegicus) (UniProt P34975). The experiment in a line: Antagonism of bremazocine induced kappa receptor diuresis in rats at a concentration of 0.08 mg/kg subcutaneously. Format: functional, organism-based. On the set-up: dose 0.08 mg/kg. The essentials: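 Male Long-Evans hooded rats (350-500 g), reused no more than twice weekly. Bremazocine 0.08 mg/kg sc, test antagonist sc on the opposite side without delay. Rats housed in metabolism cages; urine volume recorded at 2 and 5 h. 3 rats/dose, doses varied 2-fold. AD50 = dose reducing cumulative 5-h induced urination by 50%.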

In assay [9] the target is Kappa-type opioid receptor (Mus musculus) (UniProt P33534). Nature of the assay: Antagonist activity towards U50 488 induced kappa opioid receptor by mouse writhing assay at 2.5 mg/kg subcutaneously. Type of assay: functional, organism-based. Also on record: dose 2.5 mg/kg. The essentials: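 Mouse acetic acid writhing: 0.6% acetic acid ip, writhes counted for 10 min starting 5 min after injection. 5 mice/point, ≥5 doses varied 2-fold, each mouse used once. AD50 = antagonist dose reducing agonist-induced writhing inhibition to 50%.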

Another assay concerns the target D(1A) dopamine receptor (Rattus norvegicus, UniProt P18901). The experiment in a line: Tested for affinity against dopamine D1 receptor using [3H]SCH-23,390 in rat brain. Type of assay: tissue-based.
Assay [10] is described as follows: Tested for affinity against phencyclidine using [3H]phencyclidine in rat brain. Type of assay: tissue-based.

The values that follow come from ChEMBL document CHEMBL1127053, “3,4-Dimethyl-4-(3-hydroxyphenyl)piperidines: opioid antagonists with potent anorectant activity” (J Med Chem, 1993).

Chain of Kappa-type opioid receptor (Cavia porcellus) (P41144 whole entry): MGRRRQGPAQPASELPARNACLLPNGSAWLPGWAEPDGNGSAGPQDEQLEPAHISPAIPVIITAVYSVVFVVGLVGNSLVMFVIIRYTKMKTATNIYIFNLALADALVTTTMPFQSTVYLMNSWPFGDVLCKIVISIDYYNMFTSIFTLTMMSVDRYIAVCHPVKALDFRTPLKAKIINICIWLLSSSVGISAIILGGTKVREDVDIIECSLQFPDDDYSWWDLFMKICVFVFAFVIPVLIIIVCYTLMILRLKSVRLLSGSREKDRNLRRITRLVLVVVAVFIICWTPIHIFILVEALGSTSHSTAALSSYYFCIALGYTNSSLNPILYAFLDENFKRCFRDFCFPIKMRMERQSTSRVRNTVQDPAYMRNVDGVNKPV
Chain of Kappa-type opioid receptor (Rattus norvegicus) (P34975 whole entry): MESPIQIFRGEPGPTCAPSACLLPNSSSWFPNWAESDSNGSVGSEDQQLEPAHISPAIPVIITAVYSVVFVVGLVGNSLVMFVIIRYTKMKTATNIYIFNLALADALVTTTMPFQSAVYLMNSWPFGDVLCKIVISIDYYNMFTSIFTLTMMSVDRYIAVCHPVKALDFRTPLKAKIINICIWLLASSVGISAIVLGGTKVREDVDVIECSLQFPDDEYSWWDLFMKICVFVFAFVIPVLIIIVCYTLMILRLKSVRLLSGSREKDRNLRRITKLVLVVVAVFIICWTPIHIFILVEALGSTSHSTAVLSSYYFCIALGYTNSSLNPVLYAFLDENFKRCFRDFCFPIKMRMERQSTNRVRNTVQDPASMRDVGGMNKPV
Chain of Kappa-type opioid receptor (Mus musculus) (P33534 whole entry): as the sequence (P34975 whole entry) above, with E11D, A17S, P51S, V308A counted along it
Chain of D(1A) dopamine receptor (P18901 whole entry): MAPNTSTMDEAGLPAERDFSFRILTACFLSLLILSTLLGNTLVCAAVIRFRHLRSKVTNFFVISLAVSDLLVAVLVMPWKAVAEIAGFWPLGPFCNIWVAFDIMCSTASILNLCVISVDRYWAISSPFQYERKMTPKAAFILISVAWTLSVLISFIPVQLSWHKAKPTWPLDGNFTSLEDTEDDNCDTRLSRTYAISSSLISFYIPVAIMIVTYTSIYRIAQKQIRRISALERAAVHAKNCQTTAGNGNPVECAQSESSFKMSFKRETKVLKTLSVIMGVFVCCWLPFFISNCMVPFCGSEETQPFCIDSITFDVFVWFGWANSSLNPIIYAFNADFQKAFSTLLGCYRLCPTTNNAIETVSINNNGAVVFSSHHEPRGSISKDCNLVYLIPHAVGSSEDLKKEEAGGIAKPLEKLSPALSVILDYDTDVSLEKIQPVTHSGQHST
Chain of Delta-type opioid receptor (P33533 whole entry): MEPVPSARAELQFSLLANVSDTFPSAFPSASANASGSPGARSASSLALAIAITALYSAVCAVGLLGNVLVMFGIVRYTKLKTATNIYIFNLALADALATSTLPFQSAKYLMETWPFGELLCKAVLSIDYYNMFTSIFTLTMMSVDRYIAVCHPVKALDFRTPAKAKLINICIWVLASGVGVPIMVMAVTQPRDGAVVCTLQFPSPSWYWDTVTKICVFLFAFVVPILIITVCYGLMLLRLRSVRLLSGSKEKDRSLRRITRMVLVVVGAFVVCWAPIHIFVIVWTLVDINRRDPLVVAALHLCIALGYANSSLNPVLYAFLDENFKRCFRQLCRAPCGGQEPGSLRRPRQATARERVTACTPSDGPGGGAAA
Chain of D(2) dopamine receptor (P61169 whole entry): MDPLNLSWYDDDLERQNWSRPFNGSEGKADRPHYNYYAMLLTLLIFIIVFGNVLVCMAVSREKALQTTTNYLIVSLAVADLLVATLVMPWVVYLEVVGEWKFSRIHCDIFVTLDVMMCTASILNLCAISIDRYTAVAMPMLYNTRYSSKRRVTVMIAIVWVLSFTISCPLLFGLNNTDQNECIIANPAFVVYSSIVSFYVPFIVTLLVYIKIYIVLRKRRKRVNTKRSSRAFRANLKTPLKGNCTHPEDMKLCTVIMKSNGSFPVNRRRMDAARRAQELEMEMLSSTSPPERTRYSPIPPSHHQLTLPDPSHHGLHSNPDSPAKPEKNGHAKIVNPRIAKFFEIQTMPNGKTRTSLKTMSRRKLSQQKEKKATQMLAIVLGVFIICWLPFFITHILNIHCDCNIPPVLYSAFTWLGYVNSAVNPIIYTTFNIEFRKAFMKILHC
Chain of Mu-type opioid receptor (Cavia porcellus) (P97266 whole entry): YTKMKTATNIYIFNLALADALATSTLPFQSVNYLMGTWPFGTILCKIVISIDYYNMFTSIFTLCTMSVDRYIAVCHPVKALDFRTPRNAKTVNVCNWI

As for `C[C@H]1CN(CC[C@H](O)C2CCCCC2)CC[C@@]1(C)c1cccc(O)c1`, the IC50 was greater than 1 µM in [1]; greater than 1 µM against D(2) dopamine receptor; greater than 5 µM in [2]; greater than 10 µM in assay [4]; greater than 5 µM against Adrenergic receptor beta; greater than 1 µM at Dopamine receptor. The IC50 (in assay [7]; at D(1A) dopamine receptor; in assay [10]) was greater than 1 µM in each case. The compound further registered an inhibition constant (Ki) in assay [3] of 0.0052 µM. In addition, the median effective dose (ED50) in the assay on Rattus norvegicus is 0.04 mg/kg. For the same compound, the Ke was determined as 0.24 nM in assay [5] and 0.31 nM in assay [6]. Moreover, the AD50 in assay [8] is 0.38 mg/kg; in assay [9], 0.05 mg/kg.
